The values below come from ChEMBL document CHEMBL1158533, “Pyrazolylthiazole as DeltaF508-cystic fibrosis transmembrane conductance regulator correctors with improved hydrophilicity compared to bithiazoles” (J Med Chem, 2010).

pEC50: −log10 of the molar value.

In series [1] the target is Cystic fibrosis transmembrane conductance regulator (Homo sapiens, UniProt P13569). Briefly: Binding affinity to human CFTR F508 deletion mutant expressed in FRT cells assessed as increase in iodine influx after 16 to 20 hrs by fluorescence assay. The format is cell-based. An outline of the steps:
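FRT cells stably coexpressing human ΔF508-CFTR and halide sensor YFP-H148Q/I152L, grown 24 h at 37 °C, then incubated 16–20 h with test compound. Washed in PBS, then 20 min in PBS with forskolin (20 μM) and genistein (50 μM). Fluorescence (ex 500, em 535 nm) recorded 2 s baseline, then 12 s after I⁻-substituted PBS addition; initial I⁻ influx rate from exponential regression; EC50 and Vmax from concentration dependence.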

Series [2] is described as follows: Octanol-water partition coefficient, log P by reverse-phase HPLC analysis. The format is physicochemical. An outline of the steps: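 logP derived from reverse-phase HPLC capacity factor: logk from measured retention time, converted via a calibration curve of standards with known logP versus their logk values.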

Chain of Cystic fibrosis transmembrane conductance regulator (P13569 whole entry, looked up): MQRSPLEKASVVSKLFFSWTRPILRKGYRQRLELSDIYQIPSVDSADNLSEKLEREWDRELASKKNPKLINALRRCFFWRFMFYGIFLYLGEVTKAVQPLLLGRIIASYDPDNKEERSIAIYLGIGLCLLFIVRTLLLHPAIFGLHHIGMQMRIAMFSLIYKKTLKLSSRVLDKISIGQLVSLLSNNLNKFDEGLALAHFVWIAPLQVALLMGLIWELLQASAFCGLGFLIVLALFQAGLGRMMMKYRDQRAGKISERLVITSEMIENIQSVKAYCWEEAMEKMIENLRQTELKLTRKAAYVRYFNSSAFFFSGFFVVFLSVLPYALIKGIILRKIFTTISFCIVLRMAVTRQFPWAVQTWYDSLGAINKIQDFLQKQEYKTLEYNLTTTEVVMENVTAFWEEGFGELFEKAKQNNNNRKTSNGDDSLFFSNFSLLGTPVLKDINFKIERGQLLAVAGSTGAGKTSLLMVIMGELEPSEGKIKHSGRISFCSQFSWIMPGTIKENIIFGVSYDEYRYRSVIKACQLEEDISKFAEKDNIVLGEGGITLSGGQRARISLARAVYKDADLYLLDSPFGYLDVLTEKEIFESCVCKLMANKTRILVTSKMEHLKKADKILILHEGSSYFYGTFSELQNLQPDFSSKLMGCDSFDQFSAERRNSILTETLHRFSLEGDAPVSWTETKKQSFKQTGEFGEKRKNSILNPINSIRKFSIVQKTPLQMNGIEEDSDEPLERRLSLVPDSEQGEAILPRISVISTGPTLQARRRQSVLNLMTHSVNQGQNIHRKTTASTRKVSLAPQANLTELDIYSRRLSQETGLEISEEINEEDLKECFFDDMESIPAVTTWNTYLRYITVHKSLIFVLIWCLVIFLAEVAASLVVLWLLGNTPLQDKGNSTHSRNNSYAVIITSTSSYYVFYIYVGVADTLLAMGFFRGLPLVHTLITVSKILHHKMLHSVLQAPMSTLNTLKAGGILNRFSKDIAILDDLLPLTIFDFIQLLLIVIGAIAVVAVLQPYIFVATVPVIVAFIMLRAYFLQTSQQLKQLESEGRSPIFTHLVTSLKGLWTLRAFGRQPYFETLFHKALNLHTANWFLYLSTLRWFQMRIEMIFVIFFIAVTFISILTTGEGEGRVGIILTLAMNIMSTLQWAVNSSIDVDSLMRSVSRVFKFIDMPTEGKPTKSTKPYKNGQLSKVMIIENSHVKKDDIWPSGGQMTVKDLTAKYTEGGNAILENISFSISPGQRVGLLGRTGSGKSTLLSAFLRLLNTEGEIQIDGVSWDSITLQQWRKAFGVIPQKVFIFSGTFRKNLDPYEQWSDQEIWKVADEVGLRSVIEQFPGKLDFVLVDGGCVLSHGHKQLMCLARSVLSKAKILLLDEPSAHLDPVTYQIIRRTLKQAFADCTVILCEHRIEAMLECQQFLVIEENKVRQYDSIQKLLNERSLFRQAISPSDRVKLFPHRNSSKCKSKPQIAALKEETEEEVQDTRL

On to `COc1ccc(NC(=O)c2cc(-c3sc(NC(=O)C(C)(C)C)nc3C)n(-c3ccc(Br)cc3)n2)cc1`, for which the pEC50 – broadly, −log10 of the EC50, conventionally taken in molar units – in series [1] is 5.47. The logP (usually a log measure of how a compound divides between an organic and an aqueous phase) in series [2] is 5.52.

Take `CCOC(=O)c1cc(-c2sc(NC(=O)C(C)(C)C)nc2C)nn1Cc1ccccc1`: the pEC50 in series [1] is 5.07. Still for that read-out and setting: with `COc1ccc(Cl)cc1Nc1nc2c(s1)CCCc1nc(NC(=O)C(C)(C)C)sc1-2` the figure was 6.52. The same measure, in the same setting: in the case of `COc1ccc(Cl)cc1Nc1nc(-c2sc(NC(=O)C(C)(C)C)nc2C)cs1` it was 6.15.
